# In ChEMBL document CHEMBL1122046, “Quaternary heterocyclylamino beta-lactams: a generic alternative to the classical acylamino side chain” (1982):
# Test system: Escherichia coli
# Assay: MIC against aerobic organism Escherichia coli strain 2891
# Format: functional
# Conditions: Escherichia coli; read-out: MIC
# Procedure, shortened: (§1)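 Agar-dilution MIC in µg/mL against aerobic bacterial strains on tryptocase soy agar, with inoculum applied as spots. Most series used 10^5 cfu per spot, and a later series used 10^4 cfu per spot. In some tables, footnoted strains were instead tested on Mueller-Hinton or nutrient agar. β-Lactamase-producing strains are flagged.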
row,MIC,Compound
1,128 µg/mL,Cn1nnnc1SCC1=C(C(=O)[O-])N2C(=O)[C@@H](Nc3cc[n+](COCC(Cl)(Cl)Cl)cc3C(=O)OC(C)(C)C)[C@H]2SC1

# Test system: Proteus vulgaris
# Assay: Minimum inhibitory concentration against aerobic organism Proteus vulgaris strain 2829
# Format: functional
# Conditions: Proteus vulgaris; read-out: MIC
# Procedure, shortened: as §1
row,MIC,Compound
1,> 128 µg/mL,Cn1nnnc1SCC1=C(C(=O)[O-])N2C(=O)[C@@H](Nc3cc[n+](COCC(Cl)(Cl)Cl)cc3C(=O)OC(C)(C)C)[C@H]2SC1

# Test system: Proteus mirabilis
# Assay: Minimum inhibitory concentration against aerobic organism Proteus mirabilis strain 2830
# Format: functional
# Conditions: Proteus mirabilis; read-out: MIC
# Procedure, shortened: as §1
row,MIC,Compound
1,> 128 µg/mL,Cn1nnnc1SCC1=C(C(=O)[O-])N2C(=O)[C@@H](Nc3cc[n+](COCC(Cl)(Cl)Cl)cc3C(=O)OC(C)(C)C)[C@H]2SC1

# Test system: Klebsiella aerogenes
# Assay: Minimum inhibitory concentration against aerobic organism Enterobacter aerogenes strain 2828
# Format: functional
# Conditions: not given
# Procedure, shortened: as §1
row,MIC,Compound
1,> 128 µg/mL,Cn1nnnc1SCC1=C(C(=O)[O-])N2C(=O)[C@@H](Nc3cc[n+](COCC(Cl)(Cl)Cl)cc3C(=O)OC(C)(C)C)[C@H]2SC1

# Test system: Enterococcus faecalis
# Assay: Minimum inhibitory concentration against aerobic organism Streptococcus faecalis strain 2864
# Format: functional
# Conditions: not given
# Procedure, shortened: as §1
row,MIC,Compound
1,> 128 µg/mL,Cn1nnnc1SCC1=C(C(=O)[O-])N2C(=O)[C@@H](Nc3cc[n+](COCC(Cl)(Cl)Cl)cc3C(=O)OC(C)(C)C)[C@H]2SC1

# Test system: Streptococcus pyogenes
# Assay: Inhibition zone diameter against aerobic organism Streptococcus pyogenes strain 2874
# Conditions: not given
row,Compound,zone diameter
1,CC(=O)NCCSC1=C(C(=O)O)N2C(=O)[C@H](C(C)O)[C@H]2C1 (stereo partly drawn),37 mm
2,C[C@@H](O)[C@H]1C(=O)N2C(C(=O)O)=C(SCCNC=N)C[C@H]12 [IMIPENEM ANHYDROUS],43 mm
3,CC(O)[C@H]1C(=O)N2C(C(=O)[O-])=C(SCCNc3cc[n+](Cc4ccccc4)cc3)C[C@H]12 (stereo partly drawn),35.2 mm

# Test system: Staphylococcus aureus
# Assay: Minimum inhibitory concentration against aerobic organism Staphylococcus aureus strain 2868
# Format: functional
# Conditions: Staphylococcus aureus; read-out: MIC
# Procedure, shortened: as §1
row,MIC,Compound
1,> 128 µg/mL,Cn1nnnc1SCC1=C(C(=O)[O-])N2C(=O)[C@@H](Nc3cc[n+](COCC(Cl)(Cl)Cl)cc3C(=O)OC(C)(C)C)[C@H]2SC1

# Test system: Staphylococcus aureus
# Assay: Minimum inhibitory concentration against aerobic organism Staphylococcus aureus strain 2865
# Format: functional
# Conditions: not given
# Procedure, shortened: as §1
row,MIC,Compound
1,128 µg/mL,Cn1nnnc1SCC1=C(C(=O)[O-])N2C(=O)[C@@H](Nc3cc[n+](COCC(Cl)(Cl)Cl)cc3C(=O)OC(C)(C)C)[C@H]2SC1

# Test system: Klebsiella pneumoniae
# Assay: Minimum inhibitory concentration against aerobic organism Klebsiella pneumoniae strain 4005
# Format: functional
# Conditions: not given
# Procedure, shortened: as §1
row,MIC,Compound
1,> 128 µg/mL,Cn1nnnc1SCC1=C(C(=O)[O-])N2C(=O)[C@@H](Nc3cc[n+](COCC(Cl)(Cl)Cl)cc3C(=O)OC(C)(C)C)[C@H]2SC1

# Test system: Enterobacter cloacae
# Assay: Minimum inhibitory concentration against aerobic organism Enterobacter cloacae strain 2646
# Format: functional
# Conditions: Enterobacter cloacae; read-out: MIC
# Procedure, shortened: as §1
row,MIC,Compound
1,> 128 µg/mL,Cn1nnnc1SCC1=C(C(=O)[O-])N2C(=O)[C@@H](Nc3cc[n+](COCC(Cl)(Cl)Cl)cc3C(=O)OC(C)(C)C)[C@H]2SC1

# Test system: Salmonella
# Assay: Inhibition zone diameter against aerobic organism Salmonella strain 826
# Conditions: not given
row,Compound,zone diameter
1,CC(=O)NCCSC1=C(C(=O)O)N2C(=O)[C@H](C(C)O)[C@H]2C1 (stereo partly drawn),30.5 mm
2,C[C@@H](O)[C@H]1C(=O)N2C(C(=O)O)=C(SCCNC=N)C[C@H]12 [IMIPENEM ANHYDROUS],29.5 mm
3,CC(O)[C@H]1C(=O)N2C(C(=O)[O-])=C(SCCNc3cc[n+](Cc4ccccc4)cc3)C[C@H]12 (stereo partly drawn),26 mm

# Test system: Staphylococcus aureus
# Assay: Inhibition zone diameter against aerobic organism Staphylococcus aureus strain 2314
# Conditions: not given
row,Compound,zone diameter
1,CC(=O)NCCSC1=C(C(=O)O)N2C(=O)[C@H](C(C)O)[C@H]2C1 (stereo partly drawn),39 mm
2,C[C@@H](O)[C@H]1C(=O)N2C(C(=O)O)=C(SCCNC=N)C[C@H]12 [IMIPENEM ANHYDROUS],42 mm
3,CC(O)[C@H]1C(=O)N2C(C(=O)[O-])=C(SCCNc3cc[n+](Cc4ccccc4)cc3)C[C@H]12 (stereo partly drawn),36 mm

# Test system: Pseudomonas aeruginosa
# Assay: Inhibition zone diameter against aerobic organism Pseudomonas aeruginosa strain 3350
# Conditions: not given
row,Compound,zone diameter
1,CC(=O)NCCSC1=C(C(=O)O)N2C(=O)[C@H](C(C)O)[C@H]2C1 (stereo partly drawn),10 mm
2,C[C@@H](O)[C@H]1C(=O)N2C(C(=O)O)=C(SCCNC=N)C[C@H]12 [IMIPENEM ANHYDROUS],31 mm
3,CC(O)[C@H]1C(=O)N2C(C(=O)[O-])=C(SCCNc3cc[n+](Cc4ccccc4)cc3)C[C@H]12 (stereo partly drawn),11.2 mm

# Test system: Serratia marcescens
# Assay: Inhibition zone diameter against aerobic organism Serratia marcescenes strain 2855
# Conditions: not given
row,Compound,zone diameter
1,CC(=O)NCCSC1=C(C(=O)O)N2C(=O)[C@H](C(C)O)[C@H]2C1 (stereo partly drawn),28 mm
2,C[C@@H](O)[C@H]1C(=O)N2C(C(=O)O)=C(SCCNC=N)C[C@H]12 [IMIPENEM ANHYDROUS],24.5 mm
3,CC(O)[C@H]1C(=O)N2C(C(=O)[O-])=C(SCCNc3cc[n+](Cc4ccccc4)cc3)C[C@H]12 (stereo partly drawn),25 mm

# Test system: Morganella morganii
# Assay: Disk zone diameter (25 ug/disk) against aerobic organism Morganella morganii strain 2834
# Conditions: not given
row,Compound,zone diameter
1,CC(=O)NCCSC1=C(C(=O)O)N2C(=O)[C@H](C(C)O)[C@H]2C1 (stereo partly drawn),28.5 mm
2,C[C@@H](O)[C@H]1C(=O)N2C(C(=O)O)=C(SCCNC=N)C[C@H]12 [IMIPENEM ANHYDROUS],27 mm
3,CC(O)[C@H]1C(=O)N2C(C(=O)[O-])=C(SCCNc3cc[n+](Cc4ccccc4)cc3)C[C@H]12 (stereo partly drawn),26.5 mm

# Test system: Pseudomonas aeruginosa
# Assay: Minimum inhibitory concentration against aerobic organism Pseudomonas aeruginosa strain 2835
# Format: functional
# Conditions: not given
# Procedure, shortened: as §1
row,MIC,Compound
1,> 128 µg/mL,Cn1nnnc1SCC1=C(C(=O)[O-])N2C(=O)[C@@H](Nc3cc[n+](COCC(Cl)(Cl)Cl)cc3C(=O)OC(C)(C)C)[C@H]2SC1

# Test system: Morganella morganii
# Assay: Minimum inhibitory concentration against aerobic organism Morganella morganii strain 2833
# Format: functional
# Conditions: Morganella morganii; read-out: MIC
# Procedure, shortened: as §1
row,MIC,Compound
1,> 128 µg/mL,Cn1nnnc1SCC1=C(C(=O)[O-])N2C(=O)[C@@H](Nc3cc[n+](COCC(Cl)(Cl)Cl)cc3C(=O)OC(C)(C)C)[C@H]2SC1

# Test system: Salmonella
# Assay: Minimum inhibitory concentration against aerobic organism Salmonella strain 3860
# Format: functional
# Conditions: not given
# Procedure, shortened: as §1
row,MIC,Compound
1,> 128 µg/mL,Cn1nnnc1SCC1=C(C(=O)[O-])N2C(=O)[C@@H](Nc3cc[n+](COCC(Cl)(Cl)Cl)cc3C(=O)OC(C)(C)C)[C@H]2SC1

# Test system: Klebsiella
# Assay: Inhibition zone diameter against aerobic organism Klebsiella species strain 2921
# Conditions: not given
row,Compound,zone diameter
1,CC(=O)NCCSC1=C(C(=O)O)N2C(=O)[C@H](C(C)O)[C@H]2C1 (stereo partly drawn),28 mm
2,C[C@@H](O)[C@H]1C(=O)N2C(C(=O)O)=C(SCCNC=N)C[C@H]12 [IMIPENEM ANHYDROUS],26.5 mm
3,CC(O)[C@H]1C(=O)N2C(C(=O)[O-])=C(SCCNc3cc[n+](Cc4ccccc4)cc3)C[C@H]12 (stereo partly drawn),24 mm
